# The list is not random: actives were taken first. Their share in the collection is about 3.1%.
# UHRF1 MBD2 ctr: UHRF1 methylated DNA binding inhibitors, primary screen, counter-screen for MBD2 inhibitor project, biochemical, TR-FRET, human UHRF1, single concentration. 370,000 compounds, 0.75% hits. E3 ubiquitin-protein ligase UHRF1 (Homo sapiens), Q96T88. AID 687016, 2013. inhibition, % at 4.4 µM. UHRF1 binding to methylated oligo; in the data active means inhibition above about 21%;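 further: UHRF1 SRA domain binding a hemimethylated CpG hairpin DNA probe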
# PRMT1 inh: PRMT1 methyltransferase inhibitors, primary screen, biochemical, fluorescence polarization. recombinant PRMT1, activity-based probe fluorescence polarization. inhibition, % at 2.79 µM. AID 652257, 2013. Protein arginine N-methyltransferase 1 (Homo sapiens), Q99873. 370,000 compounds, 1.3% hits;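 active means inhibition above about 21% made by adding two undisclosed values, limit read from the data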
# MBD2 DNA inh: inhibitors of MBD2 binding to methylated DNA, primary screen, biochemical, TR-FRET, DNA-binding domain, human; MBD2 binding to methylated oligonucleotide; 370,000 compounds, 0.31% hits; AID 686964, 2013; inhibition, % at 4.4 µM; in the data active means inhibition above about 13%
# Target sequence (Q9UBB5 whole entry, looked up, the tested form may be a part): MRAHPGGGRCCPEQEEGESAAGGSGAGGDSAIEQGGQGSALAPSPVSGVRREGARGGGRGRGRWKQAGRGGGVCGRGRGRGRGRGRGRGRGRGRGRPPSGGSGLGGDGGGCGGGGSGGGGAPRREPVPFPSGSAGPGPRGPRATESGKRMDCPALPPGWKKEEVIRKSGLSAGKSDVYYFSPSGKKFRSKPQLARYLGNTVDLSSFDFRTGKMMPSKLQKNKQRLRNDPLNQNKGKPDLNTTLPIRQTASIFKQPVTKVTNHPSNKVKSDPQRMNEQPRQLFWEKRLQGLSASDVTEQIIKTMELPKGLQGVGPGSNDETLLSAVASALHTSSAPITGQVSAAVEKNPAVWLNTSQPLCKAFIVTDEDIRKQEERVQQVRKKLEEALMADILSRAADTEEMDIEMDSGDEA
# ABHD5 PLIN5 PPI: ABHD5-PLIN5 interaction inhibitors, primary screen, cell lysate, split luciferase complementation, luminescence. Split G. princeps luciferase complementation, 4 h. 360,000 compounds, 0.78% hits. inhibition, % at 4 µM;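 active means inhibition above the mean inhibition across every tested compound plus 3 SD, cut at about 22% in these data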
# LEDGF integ inh: blockers of LEDGF/p75-dependent integrase strand transfer – biochemical, TR-FRET, high throughput, primary screen; 370,000 compounds, 0.64% hits; TR-FRET IN-LEDGF/p75 DNA integration, Eu/Cy5; HIV-1 integrase (with human LEDGF/p75); inhibition, % at 3.7 µM; AID 743269, 2014;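 active means inhibition above the screen-wide mean plus 3 SD, cut at about 13% in these data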;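 further: signal is the Cy5 over europium emission ratio at 671 and 618 nm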
# RBBP9 inh: human RBBP9 inhibitors, primary screen, biochemical, fluorescence polarization, FP-Rh probe, HTS; recombinant RBBP9; inhibition, % at 7.94 µM; 220,000 compounds, 0.2% hits;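 active means inhibition above the campaign mean of all tested compounds plus 3 SD, cut at about 14% in these data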
# Target sequence (O75884 whole entry, looked up): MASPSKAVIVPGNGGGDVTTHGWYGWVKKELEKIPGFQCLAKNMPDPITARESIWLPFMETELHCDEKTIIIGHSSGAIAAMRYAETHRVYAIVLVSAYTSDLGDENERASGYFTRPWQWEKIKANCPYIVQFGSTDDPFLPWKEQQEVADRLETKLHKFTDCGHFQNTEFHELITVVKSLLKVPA
#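 Test system – recombinant human RBBP9 · Input – RBBP9 2.5 µM in dispensing solution, pre-mixing · Medium – Tris buffer pH 8.0, NaCl, Pluronic · Schedule – preincubation 30 min plus labeling 45 min at 25 °C · Measured by – fluorescence polarization · Measure – % inhibition · Controls – DMSO and no-protein wells · Replicates – one well per compound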
# PRMT1 confirm: PRMT1 methyltransferase inhibitors, confirmation, biochemical, fluorescence polarization, triplicate. shares compounds with PRMT1 inh. recombinant His-PRMT1, activity-based probe fluorescence polarization. inhibition, % at 2.79 µM. 3,300 compounds, 42% hits;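 active means mean inhibition across replicates above the hit cutoff derived for the earlier primary screen, cut at about 22% in these data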
# A number is an active result; i = inactive; nt = no result given.
SMILES,UHRF1 MBD2 ctr,PRMT1 inh,MBD2 DNA inh,ABHD5 PLIN5 PPI,LEDGF integ inh,RBBP9 inh,PRMT1 confirm
O=C1NC(c2ccco2)Nc2sc3c(c21)CCN(Cc1ccccc1)C3 (stereo not drawn),i,31,i,i,i,i,i
CCOC(=O)C1=C(CSc2nc(CC)c(C)cc2C#N)OC(N)=C(C#N)C1c1ccccc1 (stereo not drawn),i,28,i,i,i,i,i
O=C(CCSc1ccccn1)c1ccccc1,i,52,i,i,i,i,24
Cc1cc2cc(CNC(=O)c3ccco3)ccc2n1C,i,36,i,i,i,nt,i
c1cncc(CNc2ccc3c(c2)OCO3)c1,i,74.7,i,i,i,i,i
Cn1c(=O)c2[nH]c(SCC(=O)NCCc3cccc(F)c3)nc2n(C)c1=O,i,i,i,nt,i,nt,nt
CCOC(=O)C1=C(C)N=c2s/c(=C/c3ccc(OCC(=O)O)cc3)c(=O)n2C1c1ccc(F)cc1 (stereo not drawn),i,37,i,i,i,nt,i
CCOC(=O)c1ccc(NC(=O)CSCc2ccco2)cc1,i,82,i,i,i,i,84
COc1ccc(C2SCCN2C(=S)Nc2ccc(F)cc2)cc1 (stereo not drawn),i,57.8,i,i,i,i,i
C[C@@H](NC(=O)C[C@H]1CC[C@H]2[C@@H](COc3ccc(NC(=O)Nc4ccccc4)cc3C(=O)N2C)O1)c1ccccc1,i,i,i,nt,i,nt,nt
O=C(C[n+]1ccc(C(=O)N/N=C/c2ccc(O)cc2)cc1)c1ccccc1,i,i,i,i,i,i,nt
CCOC(=O)NC1(NCc2ccccc2)Oc2ccccc2O1,i,26.4,i,i,i,i,i
CC[n+]1c(C)sc2cc(C)ccc21,i,73.5,i,i,i,i,i
CC(=O)C1=C(C)NC(SCC(=O)Nc2nccs2)=C(C#N)C1c1ccccc1Cl (stereo not drawn),i,26,i,i,i,i,i
CN(C(=O)C1CCN(c2cncnc2)CC1)C1CCCCC1,i,i,i,nt,i,nt,nt
CN1CCN(NC(=O)CN2C(=O)S/C(=C\c3c(Cl)cccc3Cl)C2=O)CC1,i,26,i,i,i,i,i
O=C(NN=Cc1ccc2c(c1)OCO2)NN=Cc1ccc2c(c1)OCO2,i,i,i,i,i,nt,nt
CCCCc1c(-c2ccccc2OC)ncn1Cc1cccc(F)c1F,i,i,i,nt,i,nt,nt
Cc1ccc(-c2cc(C(=O)Nc3cccc(S(=O)(=O)N(C)C)c3)c3ccccc3n2)o1,i,49.6,i,i,i,nt,55.7
Cc1c(Cl)cccc1NC(=O)CSCc1cc(=O)[nH][nH]1,i,28,i,i,i,i,i
CC(C)c1cc(C(=O)NCc2ccco2)no1,i,i,i,i,i,i,nt
C=C(C)C#CCNCc1ccccc1,i,i,i,nt,i,nt,nt
C[C@H]1COc2cc(N3CCCCC3)ccc2S(=O)(=O)N1,i,i,i,nt,i,nt,nt
CCC12OC(=N)C(C#N)(C1C)C(C#N)(C#N)C(c1ccccc1)O2 (stereo not drawn),i,28,i,i,i,i,30
CCN=C1S/C(=C\c2ccc(O)c(OCC)c2)C(=O)N1CC,i,i,i,i,i,i,nt
SMILES,UHRF1 MBD2 ctr,PRMT1 inh,MBD2 DNA inh,ABHD5 PLIN5 PPI,LEDGF integ inh,RBBP9 inh,PRMT1 confirm
C/C=C/c1ccc(O)c(OC)c1,i,i,i,i,i,nt,nt
C[C@H]1COc2cccc(N3CCCC3)c2S(=O)(=O)N1,i,i,i,nt,i,nt,nt
COc1cc2c(cc1OC)CN(C(=O)CSc1ccccc1C)CC2,i,33,i,i,i,nt,i
O=C(NCc1ccco1)/C(=C/c1ccc(C(F)(F)F)cc1)c1nc2ccccc2[nH]1,i,i,i,i,i,i,nt
c1ccc(Cn2ccc3ccc(-c4ccc5ccn(Cc6cccc(-c7ccsc7)c6)c5c4)cc32)cc1,i,i,i,nt,i,nt,nt
Cc1ccc(C)c(NC(=S)c2nc3ccccc3s2)c1,i,28.9,i,i,i,i,i
CSc1ccc(C2C(C(=O)c3ccco3)=C(O)C(=O)N2c2nnc(SC)s2)cc1 (stereo not drawn),i,65,i,i,i,nt,34
COC1=C[C@H](C(=O)NCCNC(C)=O)[C@@]2(C)Cc3ccccc3[C@H]2CC1=O,i,i,i,nt,i,nt,nt
Cc1ccc2nc(C)cc(SCC(=O)N/N=C/c3ccco3)c2c1,i,52,i,i,i,nt,i
COC(=O)[C@]1(CNC(=O)c2cc(F)ccc2F)CC(=O)N(C)[C@@H]1c1ccccc1,i,i,i,nt,i,nt,nt
C[C@@H]1CNC(=O)c2c(C(=O)N3CCN(c4ccccc4)CC3)ncn21,i,i,i,nt,i,nt,nt
COc1cc(C(=S)N2CCOCC2)cc(OC)c1OC(=O)c1ccc(F)cc1,i,i,i,i,i,nt,nt
COc1ccccc1-c1cccc2c3c([nH]c12)[C@@H]1C[C@H]2[C@@H](CN1CC3)[C@H](C)ON2C,i,i,i,nt,i,nt,nt
Cc1cc(C2=NNC(=NC3CC3)SC2)c(C)n1-c1ccccc1F,i,36,i,i,i,i,i
CN1CCCCC(NC(=O)c2ccc(F)c(F)c2)C1=O (stereo not drawn),i,i,i,nt,i,nt,nt
COc1ccc(N2CCN(S(=O)(=O)c3ccc(OC)cc3)CC2)cc1,i,i,i,i,i,i,nt
COC(=O)C1CN(C2CCCC2)CCS(=O)(=O)N1Cc1ccc(F)cc1 (stereo not drawn),i,i,i,nt,i,nt,nt
CCN(c1ccc(NS(=O)(=O)c2cc(Cl)ccc2Cl)cc1)C(C)C,i,32.4,i,i,i,i,i
O=S(=O)(CC1NCc2ccccc21)NCc1ccc(F)cc1 (stereo not drawn),i,i,i,nt,i,nt,nt
Cc1ccccc1CN1CCCCC(NC(=O)C2CCCC2)C1=O (stereo not drawn),i,i,i,nt,i,nt,nt
CCOC(=O)C1=C(C)N=c2s/c(=C\c3ccc(OCC(=O)O)cc3)c(=O)n2C1c1ccc(Cl)cc1 (stereo not drawn),i,30,i,i,i,nt,i
